Reference: ChEMBL document CHEMBL6177979, “Exploring the Phototherapeutic Applications of Mitochondria-Targeted COUPY Photocages of Antitumor Drugs” (J Med Chem, 2025)
Activity calls are given as the source filed them. No cut-off for these calls is given here.

Legend:
[1] = Photophysical property of the compound assessed as fluorescence quantum yield; assay type: physicochemical
Outline: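 Fluorescence quantum yield by the comparative method against cresyl violet in ethanol (ΦF 0.54). Optically matched solutions with absorbance below 0.1 at 540 nm excitation. Calculated from integrated emission, absorbance and refractive indexes.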

[2] = Induction of ROS generation in PBS buffer assessed as increase in singlet oxygen by measuring increase in SOSG fluorescence intensity at 10 uM irradiated with green light 505 nm 100 mW/cm2 for 15 mins by SOSG probe based analysis; assay type: functional
Outline: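 Cell-free fluorogenic probe test. Compound (10 μM) in PBS with 2% DMSO plus SOSG (5 μM, singlet oxygen) or DHR123 (10 μM, superoxide), irradiated with green LED light (505 ± 35 nm, 100 mW cm–2), with the rise in probe fluorescence followed. Positive references were Rose Bengal (SOSG) and methylene blue (DHR123). Scavenger controls used sodium azide-saturated PBS (singlet oxygen) or tiron-saturated PBS (superoxide).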

[3] = Induction of singlet oxygen quantum yield under irradiation with green light 505 nm 100 mW/cm2 by; assay type: functional
Outline: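 Singlet oxygen quantum yield measured in air-saturated DCM (bubbled 15 min). DPBF trap at ~1.0 absorbance (50 μM); compound absorbance set to 0.06 at 505 nm. Irradiated with LED at 505 ± 35 nm, 100 mW cm–2.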

[4] = Drug uptake in human HeLa cells assessed as increase in fluorescence intensity at 1 uM incubated for 30 mins by DAPI staining based confocal microscopic analysis; assay type: ADME, cell-based; conditions: 0.5 h
Outline: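 HeLa cells seeded on glass-bottom dishes in DMEM with 10% FBS. After 24 h, incubated 30 min at 37 °C with compound (1 μM) in supplemented DMEM. Washed three times with DPBS, kept in phenol red-free low-glucose DMEM, imaged live by confocal with 561 nm excitation and 570–670 nm detection.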

[5] = Drug localization in lysosome of human HeLa cells at 1 uM incubated for 30 mins by Lysotracker green dye based analysis; assay type: ADME, subcellular; conditions: 0.5 h
Outline: (§1)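 HeLa cells incubated with compound (1 μM) for 30 min at 37 °C in nonsupplemented DMEM. LysoTracker Green FM added for the last 5 min and WGA Alexa Fluor 633 for the last 20 min. Cells washed with DPBS and imaged live by confocal at 37 °C: compound excited at 561 nm (570–670 nm), LTG at 488 nm, WGA at 633 nm. Pearson's coefficient from 5 stacks, about 25 cells each.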

[6] = Drug localization in lysosome of human HeLa cells at 1 uM incubated for 30 mins by wheat germ agglutinin alexa fluor 633 probe based analysis; assay type: ADME, subcellular; conditions: 0.5 h; outline: as §1
HeLa [7] = test: Photocytotoxicity in human HeLa cells assessed as reduction in cell viability irradiated with 550 nm 4 mW/cm^-2 green-yellow LED light for 1 hr and measured after 48 hrs by MTT assay; assay type: toxicity, cell-based; conditions: 49 h
Outline: (§2)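 HeLa or U87-MG cells seeded at 5000/well in DMEM with 10% FBS and 1% penicillin-streptomycin, grown 24 h. Compound added at 0–200 μM final (0.5% DMSO) for 1 h at 37 °C in the dark. Then 1 h dark or 550 nm pulsed LED (4 mW/cm2, 1 min on/1 min off; 7.2 J cm–2). Medium refreshed, 48 h incubation, MTT read-out. IC50 from sigmoidal dose–response curves, n = 3.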

HeLa [8] = test: Photocytotoxicity in human HeLa cells assessed as reduction in cell viability irradiated with 550 nm 4 mW/cm^-2 green-yellow LED light for 1 hr and measured after 48 hrs in presence of CLB by MTT assay; assay type: toxicity, cell-based; conditions: 49 h; outline: as §2
HeLa [9] = test: Photocytotoxicity in human HeLa cells assessed as reduction in cell viability irradiated with 550 nm 4 mW/cm^-2 green-yellow LED light for 1 hr and measured after 48 hrs in presence of 4-PBA by MTT assay; assay type: toxicity, cell-based; conditions: 49 h; outline: as §2
HeLa [10] = test: Cytotoxicity against human HeLa cells assessed as reduction in cell viability at 100 uM incubated for 2 hrs under dark condition by MTT assay; assay type: functional, cell-based; outline: as §2
[11] = Phototoxic index, ratio of IC50 for cytotoxicity against human HeLa cells assessed as reduction in cell viability incubated for 2 hrs under dark condition by MTT assay to IC50 for photocytotoxicity in human HeLa cells assessed as reduction in cell viability irradiated with 550 nm 4 mW/cm^-2 green-yellow […] and measured after 48 hrs by MTT assay; assay type: toxicity, cell-based; conditions: read-out: Ratio IC50
Outline: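 Phototoxic index is dark IC50 divided by light IC50, HeLa MTT assay. Cells had 1 h compound in the dark, then 1 h dark or 550 nm LED (4 mW/cm2 pulsed, 7.2 J cm–2), then 48 h after medium change.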

[12] = Photochemical property of compound assessed as uncaging quantum yields; assay type: physicochemical
Outline: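 Uncaging quantum yields derived from photon flux (DAE actinometry) together with photolysis rate parameters. Photolysis run in PBS/ACN 8:2 at 37 °C under a 530 nm-centred LED.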

[13] = Drug localization in […] of human HeLa cells at 1 uM incubated for 30 mins by Lysotracker green dye based confocal scanning microscopic analysis; assay type: ADME, subcellular; conditions: 0.5 h; outline: as §1
[14] = Drug localization in Endosome of human HeLa cells at 1 uM incubated for 30 mins by wheat germ agglutinin alexa fluor 633 probe based analysis; assay type: ADME, subcellular; conditions: 0.5 h; outline: as §1
[15] = Photoactivation of the compound in PBS/ACN incubated for 2 hrs by RP-HPLC analysis; conditions: buffer
Outline: (§3)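 Caged compound (20 μM) with 4-dimethylaminopyridine internal standard (20 μM) in PBS/ACN 8:2 at 37 °C. First held 2 h in the dark for stability, then irradiated with a 470–750 nm LED centred at 530 nm while stirred. Release followed by RP-HPLC with formic acid/water–ACN gradients.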

[16] = Photoactivation of the compound in PBS/ACN irradiation with visible light at 530 nm 150 mW cm2 incubated for 2 hrs by RP-HPLC analysis; design: dose or concentration left out as unconfirmed; conditions: buffer; outline: as §3
[17] = Induction of ROS generation in PBS buffer assessed as increase in superoxide anion radical level by measuring increase in DHR123 fluorescence intensity at 10 uM irradiated with 505 nm 100 mW/cm2 green light for 15 mins by DHR123 probe based analysis
[18] = Drug accumulation in human HeLa cells assessed as mitochondrial localization at 2 uM incubated for 30 mins by Hoechst 33342 staining based live cell confocal microscopic analysis; assay type: ADME; conditions: 0.5 h
Outline: (§4)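 Live HeLa cells (DMEM, 4.5 g/L glucose, 10% FBS, pen-strep) on glass-bottom dishes; 24 h after seeding, incubated 30 min at 37 °C with compound (1 or 2 μM) in DMEM + 10% FBS. Cells were washed three times with DPBS and imaged at 37 °C, 5% CO2 in phenol-red-free low-glucose DMEM. Excitation 561 nm, emission 570–670 nm. For co-staining, MitoTracker Green FM (0.1 μM) was co-incubated 30 min in nonsupplemented DMEM and excited at 488 nm.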

[19] = Drug localization in lysosome of human HeLa cells at 1 uM incubated for 30 mins by Lysotracker green dye based confocal scanning microscopic analysis; assay type: ADME, subcellular; conditions: 0.5 h; outline: as §1
[20] = Drug accumulation in human HeLa cells assessed as mitochondrial localization at 1 uM incubated for 30 mins by Hoechst 33342 staining based live cell confocal microscopic analysis; assay type: ADME; conditions: 0.5 h; outline: as §4
[21] = Drug localization in mitochondria of human HeLa cells at 1 uM incubated for 30 mins by Mito-tracker green dye based confocal scanning microscopic analysis; assay type: ADME; conditions: 0.5 h
Outline: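 Cells washed with DPBS and imaged live by confocal at 37 °C with 5% CO2: compound excited at 561 nm (detection 570–670 nm), MTG at 488 nm. Colocalization coefficients from 5 stacks of about 25 cells.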

[22] = Photocytotoxicity in human U-87 MG cells assessed as reduction in cell viability irradiated with 550 nm 4 mW/cm^-2 green-yellow LED light for […] and measured after 48 hrs by MTT assay; assay type: toxicity, cell-based, U-87MG ATCC; outline: as §2
U-87 MG [23] = test: Cytotoxicity against human U-87 MG cells assessed as reduction in cell viability incubated for 2 hrs under dark condition by MTT assay; assay type: functional, cell-based, U-87MG ATCC; outline: as §2
U-87 MG [24] = test: Cytotoxicity against human U-87 MG cells assessed as reduction in cell viability incubated for 2 hrs under dark condition by resazurin assay; assay type: functional, cell-based; conditions: U-87MG ATCC

CCN(CC)c1ccc2c(c1)O/C(=C(/C#N)c1cc[n+](CCC[N+](C)(C)C)cc1)C=C2C(C)OC(=O)CCCc1ccc(N(CCCl)CCCl)cc1.[Cl-].[Cl-] (stereo not drawn)
Activity [1]: 0.09 | Activity [2]: Active | Activity [3]: < 0.01 | Drug uptake [4]: Active | Drug uptake [5]: Active | Drug uptake [6]: Active | Activity (HeLa [7]): Non-toxic | Activity (HeLa [8]): Non-toxic | Activity (HeLa [9]): Non-toxic | IC50 (HeLa [10]): 41 µM | selectivity ratio at 48 h [11]: 3.7 | Activity [12]: 1.07e-05 | Drug uptake [13]: Active | Drug uptake [14]: Active | Activity [15]: Active | Activity [16]: Active | Activity [17]: Active

O=C(O)CCCc1ccc(N(CCCl)CCCl)cc1 [CHLORAMBUCIL]
IC50 (HeLa [10]): > 100 µM

O=C(O)CCCc1ccccc1
IC50 (HeLa [10]): > 100 µM

CCCCCC[n+]1ccc(/C(C#N)=C2/C=C(C)c3ccc(N(CC)CC)cc3O2)cc1
Activity [2]: Active | Activity [17]: Active

CCCCCC[n+]1ccc(/C(C#N)=C2/C=C(C(C)O)c3ccc(N(CC)CC)cc3O2)cc1.[Cl-] (stereo not drawn)
Activity [1]: 0.26 | Activity [2]: Active | Drug uptake [18]: Active | IC50 (HeLa [10]): 27.2 µM | selectivity ratio at 48 h [11]: 40 | Activity [17]: Active

CCCCCC[n+]1ccc(/C(C#N)=C2/C=C(C(C)OC(=O)CCCc3ccccc3)c3ccc(N(CC)CC)cc3O2)cc1.[Br-] (stereo not drawn)
Activity [1]: 0.23 | Activity [2]: Active | Activity [3]: 0.05 | Drug uptake [4]: Active | Drug uptake [19]: Active | Drug uptake [20]: Active | Drug uptake [21]: Active | IC50 (HeLa [10]): 3.54 µM | selectivity ratio at 48 h [11]: 131 | Activity [12]: 3.89e-05 | Activity [15]: Active | Activity [16]: Active | Activity [17]: Active

CCCCCC[n+]1ccc(/C(C#N)=C2/C=C(C(C)OC(=O)CCCc3ccc(N(CCCl)CCCl)cc3)c3ccc(N(CC)CC)cc3O2)cc1.[Cl-] (stereo not drawn)
Activity [1]: 0.07 | Activity [2]: Active | Activity [3]: < 0.01 | Drug uptake [4]: Active | Drug uptake [19]: Active | Drug uptake [21]: Active | Activity (HeLa [7]): Non-toxic | Activity (HeLa [8]): Non-toxic | Activity (HeLa [9]): Non-toxic | IC50 (HeLa [10]): 3.76 µM | selectivity ratio at 48 h [11]: 40 | IC50 at 48 h [22]: 0.12 µM | IC50 (U-87 MG [23]): 6.72 µM | Activity (U-87 MG [24]): Active | Activity [12]: 1.3e-05 | Activity [15]: Active | Activity [16]: Active | Activity [17]: Active
